Laboratory results from ChEMBL document CHEMBL6153131, “Rational Design and Optimization of a Potent IDO1 Proteolysis Targeting Chimera (PROTAC)” (J Med Chem, 2025).
The source made the active and inactive calls. The rule behind the calls is not given here.

Tests used:
[1] = target: T1, Protein cereblon/Indoleamine 2,3-dioxygenase 1 (Homo sapiens, UniProt P14902+Q96SW2); assay: PROTAC activity at CRBN/IDO1 in human GBM43 cell assessed as induction of IDO1 degradation pretreated with IFN-gamma for 24 hrs followed by compound addition and measured after 24 hrs by Western blot analysis; assay type: cell-based
Method in brief: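 GBM43 cells treated for 24 h across an extended dose range. IDO1 Western blot, IFN-γ-induced IDO1 normalized to untreated; DC50 from n = 3 independent experiments.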
Target sequence in this assay (P14902 whole entry): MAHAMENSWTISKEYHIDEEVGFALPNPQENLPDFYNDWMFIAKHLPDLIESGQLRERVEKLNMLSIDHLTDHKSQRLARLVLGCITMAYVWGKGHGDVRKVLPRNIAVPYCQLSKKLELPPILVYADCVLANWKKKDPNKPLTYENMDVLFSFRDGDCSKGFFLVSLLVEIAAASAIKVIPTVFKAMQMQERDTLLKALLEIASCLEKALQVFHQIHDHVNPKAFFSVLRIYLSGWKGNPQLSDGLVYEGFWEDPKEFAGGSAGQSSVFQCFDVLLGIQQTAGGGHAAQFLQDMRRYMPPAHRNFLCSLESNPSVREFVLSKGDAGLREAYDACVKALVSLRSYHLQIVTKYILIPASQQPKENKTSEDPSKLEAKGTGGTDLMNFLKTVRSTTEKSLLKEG
Target sequence in this assay (Q96SW2 whole entry): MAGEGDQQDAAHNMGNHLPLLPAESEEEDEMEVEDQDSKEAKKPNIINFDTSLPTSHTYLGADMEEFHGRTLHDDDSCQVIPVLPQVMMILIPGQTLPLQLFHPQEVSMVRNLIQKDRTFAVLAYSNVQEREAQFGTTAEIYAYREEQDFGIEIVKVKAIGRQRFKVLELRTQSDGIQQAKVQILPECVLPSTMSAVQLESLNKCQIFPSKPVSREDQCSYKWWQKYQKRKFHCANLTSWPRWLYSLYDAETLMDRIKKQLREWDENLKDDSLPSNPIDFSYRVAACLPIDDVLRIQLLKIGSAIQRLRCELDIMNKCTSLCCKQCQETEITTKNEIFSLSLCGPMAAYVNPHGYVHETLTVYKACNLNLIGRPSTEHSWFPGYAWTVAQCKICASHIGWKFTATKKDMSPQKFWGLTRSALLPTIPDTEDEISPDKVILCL

PDX-6 = assay: Inhibition of kynurenine production in human PDX-6 cells pretreated with IFN-gamma for 24 hrs followed by compound addition and measured after 24 hrs by Ehrlich's reagent based analysis; assay type: functional, cell-based; conditions: dose 50-100 nM
U-87MG ATCC [2] = assay: Inhibition of kynurenine production in human U87 cells overexpressing GFP-fused IDO1 cells pretreated with IFN-gamma for 24 hrs followed by compound addition and measured after 24 hrs by Ehrlich's reagent based analysis; assay type: functional, cell-based; conditions: dose 50-100 nM
[3] = target: T1, Protein cereblon/Indoleamine 2,3-dioxygenase 1; assay: PROTAC activity at CRBN/IDO1 in human GBM43 cell assessed as induction of IDO1 degradation at 0.003 uM pretreated with IFN-gamma for 24 hrs followed by compound addition and measured after 24 hrs by Western blotting analysis (reference value: 100%); assay type: cell-based
Method in brief: (§1)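 GBM43 patient-derived cells given an extended dose range of PROTAC for 24 h. Protein analysed by Western blot for IDO1, and IFNγ-induced IDO1 normalised to untreated samples. n = 3 independent experiments; data as mean ± SEM.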
Target sequence in this assay (P14902 whole entry, looked up): as the sequence (P14902 whole entry) above
Target sequence in this assay (Q96SW2 whole entry, looked up): as the sequence (Q96SW2 whole entry) above

[4] = target: T1, Protein cereblon/Indoleamine 2,3-dioxygenase 1; assay: PROTAC activity at CRBN/IDO1 in human GBM43 cell assessed as induction of IDO1 degradation at 0.1 uM pretreated with IFN-gamma for 24 hrs followed by compound addition and measured after 24 hrs by Western blotting analysis (reference value: 100%); assay type: cell-based; method in brief: as §1
Target sequence in this assay (P14902 whole entry, looked up): as the sequence (P14902 whole entry) above
Target sequence in this assay (Q96SW2 whole entry, looked up): as the sequence (Q96SW2 whole entry) above

[5] = target: T1, Protein cereblon/Indoleamine 2,3-dioxygenase 1; assay: PROTAC activity at CRBN/IDO1 in human PDX-38 cells assessed as induction of IDO1 degradation pretreated with IFN-gamma for 24 hrs followed by compound addition and measured after 24 hrs by Western blotting analysis; assay type: cell-based; conditions: dose 50-100 nM
Method in brief: (§2)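 Cells had IDO1 induced with IFNγ, then were treated at the indicated concentrations for 24 h. Lines: PDX-6 and PDX-38 adult GBM PDX cells, U87 overexpressing GFP-fused IDO1, PC-3, KNS42, MDA-MB-231, SW-1990 and SKOV-3. Lysates probed for IDO1 and GAPDH by Western blot; representative of 3 separate replicates.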
Target sequence in this assay (P14902 whole entry, looked up): as the sequence (P14902 whole entry) above
Target sequence in this assay (Q96SW2 whole entry, looked up): as the sequence (Q96SW2 whole entry) above

[6] = target: T1, Protein cereblon/Indoleamine 2,3-dioxygenase 1; assay: PROTAC activity at CRBN/IDO1 in human U87 cells assessed as induction of IDO1 degradation at 50 to 100 nM pretreated with compound for 24 hrs followed by compound washout and measured upto 48 hrs by Western blotting analysis; assay type: cell-based; conditions: dose 50-100 nM
Method in brief: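 U87 cells given a 24 h PROTAC pulse, then cultured without compound for up to 48 h after washout. IDO1 assessed by Western blot.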
Target sequence in this assay (P14902 whole entry, looked up): as the sequence (P14902 whole entry) above
Target sequence in this assay (Q96SW2 whole entry, looked up): as the sequence (Q96SW2 whole entry) above

U-87MG ATCC [7] = assay: Inhibition of kynurenine production in human U87 cells […] and measured after 24 hrs by Ehrlich's reagent based analysis; assay type: functional, cell-based; conditions: dose 0.001-10 µM
Method in brief: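 U87 cells plated, then 24 h later given compound with 50 ng/mL IFN-γ for a total of 24 h. Supernatant kynurenine measured with Ehrlich's reagent; cells without IFN-γ as control; mean ± SEM, Tukey's test.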

Kelly [8] = assay: Downregulation of SALL4 protein level in human Kelly cells at 1 uM incubated for 24 hrs by proteomics analysis; assay type: functional, cell-based
[9] = target: T1, Protein cereblon/Indoleamine 2,3-dioxygenase 1; assay: PROTAC activity at CRBN/IDO1 in human U87 cells assessed as induction of IDO1 degradation by measuring maximum efficacy at 100 nM pretreated with IFN-gamma for 24 hrs followed by compound addition and measured after 24 hrs by Western blotting analysis relative to control; assay type: cell-based
Method in brief: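 IDO1 in U87 cells induced with 50 ng/mL human IFN-γ, then compound given across an extended dose range for 24 h. IDO1 and GAPDH read by Western blot; IDO1 levels normalized to untreated; DC50 from n = 3 independent experiments.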
Target sequence in this assay (P14902 whole entry, looked up): as the sequence (P14902 whole entry) above
Target sequence in this assay (Q96SW2 whole entry, looked up): as the sequence (Q96SW2 whole entry) above

[10] = target: T1, Protein cereblon/Indoleamine 2,3-dioxygenase 1; assay: PROTAC activity at CRBN/IDO1 in human U87 cells assessed as induction of IDO1 degradation by measuring remaining activity at 0.1 uM pretreated with IFN-gamma for 24 hrs followed by compound addition and measured after 24 hrs by Western blotting analysis (reference value: 100%); assay type: cell-based
Method in brief: (§3)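 U87 cells given an extended dose range of PROTAC for 24 h, then Western blot for IDO1. IFNγ-induced IDO1 levels normalised to untreated samples. n = 3 independent experiments; mean ± SEM.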
Target sequence in this assay (P14902 whole entry, looked up): as the sequence (P14902 whole entry) above
Target sequence in this assay (Q96SW2 whole entry, looked up): as the sequence (Q96SW2 whole entry) above

[11] = Half life in female C57BL/6J mouse brain at 50 mg/kg, ip by LC-MS/MS analysis; assay type: ADME, organism-based
SW1990 = assay: Inhibition of kynurenine production in human SW1990 cells pretreated with IFN-gamma for 24 hrs followed by compound addition and measured after 24 hrs by Ehrlich's reagent based analysis; assay type: functional, cell-based; conditions: dose 50-100 nM
[12] = target: T1, Protein cereblon/Indoleamine 2,3-dioxygenase 1; assay: PROTAC activity at CRBN/N-terminal HiBiT-tagged IDO1 (unknown origin) transfected in human U87 cells assessed as induction of IDO1 degradation by measuring maximum efficacy pretreated with IFN-gamma for 24 hrs followed by compound addition and measured after 24 hrs by Nano-Glo HiBiT assay relative to control; assay type: cell-based
Method in brief: (§4)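 U87 cells carrying HiBiT knocked in by CRISPR/Cas9 at the IDO1 N-terminus, treated for 24 h. Degradation read as loss of luminescence. DC50 fitted from the lowest concentration up to maximal degradation, excluding hook-effect points; triplicate mean ± SD.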

[13] = target: T1, Protein cereblon/Indoleamine 2,3-dioxygenase 1; assay: PROTAC activity at CRBN/IDO1 in human PC-3 cells assessed as induction of IDO1 degradation pretreated with IFN-gamma for 24 hrs followed by compound addition and measured after 24 hrs by Western blotting analysis; assay type: cell-based; conditions: dose 50-100 nM; method in brief: as §2
[14] = target: T1, Protein cereblon/Indoleamine 2,3-dioxygenase 1; assay: PROTAC activity at CRBN/IDO1 in human U87 cells assessed as induction of IDO1 degradation at 100 nM at 1 uM pretreated with IFN-gamma for 24 hrs followed by compound addition and measured after 24 hrs in presence of pomalidomide by Western blotting analysis; assay type: cell-based
[15] = target: T1, Protein cereblon/Indoleamine 2,3-dioxygenase 1; assay: PROTAC activity at CRBN/N-terminal HiBiT-tagged IDO1 (unknown origin) transfected in human U87 cells assessed as induction of IDO1 degradation pretreated with IFN-gamma for 24 hrs followed by compound addition and measured after 24 hrs by Nano-Glo HiBiT assay; assay type: cell-based; method in brief: as §4
Target sequence in this assay (P14902 whole entry): as the sequence (P14902 whole entry) above
Target sequence in this assay (Q96SW2 whole entry): as the sequence (Q96SW2 whole entry) above

[16] = target: T1, Protein cereblon/Indoleamine 2,3-dioxygenase 1; assay: PROTAC activity at CRBN/IDO1 in human U87 cells assessed as induction of IDO1 degradation by measuring remaining activity at 3 uM pretreated with IFN-gamma for 24 hrs followed by compound addition and measured after 24 hrs by Western blotting analysis (reference value: 100%); assay type: cell-based; method in brief: as §3
[17] = target: T1, Protein cereblon/Indoleamine 2,3-dioxygenase 1; assay: PROTAC activity at CRBN/IDO1 in human KNS-42 cells assessed as induction of IDO1 degradation pretreated with IFN-gamma for 24 hrs followed by compound addition and measured after 24 hrs by Western blotting analysis; assay type: cell-based; conditions: dose 50-100 nM; method in brief: as §2
[18] = target: T1, Protein cereblon/Indoleamine 2,3-dioxygenase 1; assay: PROTAC activity at CRBN/IDO1 in human SK-OV-3 cells assessed as induction of IDO1 degradation pretreated with IFN-gamma for 24 hrs followed by compound addition and measured after 24 hrs by Western blotting analysis; assay type: cell-based; conditions: dose 50-100 nM; method in brief: as §2
Kelly [19] = assay: Downregulation of ADO protein level in human Kelly cells at 1 uM incubated for 24 hrs by proteomics analysis; assay type: functional, cell-based
[20] = target: T1, Protein cereblon/Indoleamine 2,3-dioxygenase 1; assay: PROTAC activity at CRBN/IDO1 in human GBM43 cell assessed as induction of IDO1 degradation at 0.03 uM pretreated with IFN-gamma for 24 hrs followed by compound addition and measured after 24 hrs by Western blotting analysis (reference value: 100%); assay type: cell-based; method in brief: as §1

SMILES: C[C@@H](C(=O)Nc1cccc(OC2CCN(C(=O)CN3CCC(N4CCN(c5ccc6c(c5)C(=O)N(C5CCC(=O)NC5=O)C6=O)CC4)CC3)CC2)c1)[C@H]1CC[C@@H](c2ccnc3ccc(F)cc32)CC1 (some centres not stated)
- DC50 [1]: 11.8 nM
- inhibition (PDX-6): Dose-dependent-effect
- inhibition (U-87MG ATCC [2]): Dose-dependent-effect
- Activity [3]: 75%
- Activity [4]: 13%
- Activity [5]: Dose-dependent-effect
- Activity [6]: Active
- inhibition (U-87MG ATCC [7]): Dose-dependent-effect
- Activity (Kelly [8]): Active
- Emax [9]: 88%
- Activity [10]: 12%
- half-life [11]: 11.8 h
- inhibition (SW1990): Dose-dependent-effect
- Emax [12]: 63%
- Activity [13]: Dose-dependent-effect
- Activity [14]: inactive
- DC50 [15]: 4.5 nM
- Activity [16]: 55%
- Activity [17]: Dose-dependent-effect
- Activity [18]: Dose-dependent-effect
- Activity (Kelly [19]): Active
- Activity [20]: 34%
